{"source": "paper PMC7237122", "about": "(OncoTargets and therapy, 2020)", "key": {"[1]": {"system": "H22-tumor-bearing mice", "experiment": "H22-tumor-bearing mice: tumor size, tumor weight, HE staining", "format": "in vivo", "settings": "for tumor inhibition rate (TIR), tumor weight: 5-Fu ip 200 mg/kg twice a week, SOLB ip 100 mg/kg once daily, 8 days; for tumor size: H22-tumor-bearing mice, compared with model group", "outline": "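In H22-inoculated male Kunming mice (tumors 100~150 mm3, randomised 10~12/group), treatment ran 8 days (daily test agents; 5-Fu twice weekly). Tumor size was measured by Vernier calipers. Tumors were excised after a 16 h fast and ether euthanasia. Inhibition rate was taken from mean tumor indices of drug versus model groups. Tissue was fixed overnight in 4% buffered paraformaldehyde for HE. Mean ± standard error; ANOVA.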"}, "[2]": {"system": "H22-tumor-bearing mice", "experiment": "H22-tumor-bearing mice: tolerability", "format": "in vivo", "settings": "for mice analyzed / mice in group: 5-Fu ip 200 mg/kg twice a week, SOLB ip 100 mg/kg once daily, 8 days", "outline": "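Animals bearing 7-day H22 tumors (male Kunming, 10~12/group) were treated once daily 09:00–10:00 for 8 days (test agents ip or po); 5-Fu ip 200 mg/kg was given twice weekly. Appearance and behaviour were observed, and diarrhea, irritation and emaciation were recorded. Body weight was followed over therapy. Liver was fixed overnight in 4% buffered paraformaldehyde for HE.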"}, "[3]": {"system": "ALT and AST", "experiment": "H22-tumor-bearing mice: liver function", "format": "in vivo", "settings": "blood of H22-tumor-bearing mice, compared with model group", "outline": "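H22 ascites cells were injected into male Kunming mice; tumors of 100~150 mm3 at 7 days were randomised (10~12/group) against saline model and uninoculated normal groups. Test agents were given daily for 8 days (ip 100 mg/kg; po 400 or 720 mg/kg). After a 16 h fast, blood was taken from the eyes for ALT and AST. Mean ± standard error; ANOVA.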"}, "[4]": {"system": "IL-6", "experiment": "H22-tumor-bearing mice: IL-6 ELISA of serum and tumor", "format": "in vivo", "settings": "for IL-6 concentration, tumor ELISA: tumor tissue, compared with model group", "outline": "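Male Kunming mice (20~22 g) bearing H22 tumors (100~150 mm3 at day 7, 10~12/group) were dosed 8 days: test agents ip 100 mg/kg or po 400/720 mg/kg daily, or 5-Fu ip 200 mg/kg twice weekly. Mice were fasted 16 h and ether-euthanised. IL-6 was measured by ELISA in eye-collected blood and in liquid-nitrogen-frozen tumor tissue. Mean ± standard error; ANOVA.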"}, "[5]": {"system": "JAK2, Tyr705-p-STAT3, Ser725-p-STAT3", "experiment": "H22-tumor-bearing mice: Western blotting of tumor tissue", "format": "in vivo", "settings": "compared with model group"}, "[6]": {"system": "SMMC-7721 cells", "experiment": "MTT analysis of SMMC-7721 cells", "format": "cell-based", "outline": "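SMMC-7721 cells (Shanghai Institute of Cell Biology) were incubated with test extract or compounds, and growth was read by MTT. Mean ± standard error; ANOVA, P<0.05.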"}, "[7]": {"system": "SMMC-7721 cells", "experiment": "Hochest apoptosis test in SMMC-7721 cells", "format": "cell-based", "settings": "concentration not given", "outline": "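Apoptosis in SMMC-7721 cells exposed to test extract or compounds was assessed by Hoechst staining per kit instructions. Mean ± standard error; ANOVA.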"}}, "data": [{"molecule": "O=c1[nH]cc(F)c(=O)[nH]1", "note": "[5-Fu, 5-fluorouracil]", "values": [{"measurement": "tumor inhibition rate (TIR), tumor weight", "setting": "[1]", "result": 91.94, "unit": "%"}, {"measurement": "tumor size", "setting": "[1]", "result": "the smallest"}, {"measurement": "HE staining of tumor tissue", "setting": "[1]; chromatin condensation and nuclear shrinkage, compared to model group", "result": "good"}, {"measurement": "mice analyzed / mice in group", "setting": "[2]", "result": "10/12"}, {"measurement": "appearance and behavior (adverse reactions)", "setting": "[2]; therapeutic period", "result": "diarrhea and alopecia, their appetite was poor"}, {"measurement": "weights of mice", "setting": "[2]; therapeutic period", "result": "steadily increased during the therapeutic period except in the 5-Fu group"}, {"measurement": "liver function: ALT and AST levels", "setting": "[3]", "result": "the best"}, {"measurement": "IL-6 concentration, serum ELISA", "setting": "[4]", "result": "increasing not decreasing IL-6"}, {"measurement": "IL-6 concentration, tumor ELISA", "setting": "[4]", "result": "higher than the model group"}, {"measurement": "protein expressions of JAK2, Tyr705-p-STAT3, Ser725-p-STAT3 (Western)", "setting": "[5]", "result": "could inhibit protein expressions of JAK2, Tyr705-p-STAT3, and Ser725-p-STAT3"}]}, {"molecule": "O=C(/C=C/c1ccc(O)cc1)CC(=O)/C=C/c1ccc(O)cc1", "note": "[BIS, bisdemethoxycurcumin]", "values": [{"measurement": "growth of SMMC-7721 cells (MTT)", "setting": "[6]", "result": "could inhibit the growth of SMMC-7721 cells in a dose-dependent manner"}]}, {"molecule": "O=C(O)/C=C/c1ccc(O)c(O)c1", "note": "[CAF, caffeic acid]", "values": [{"measurement": "growth of SMMC-7721 cells (MTT)", "setting": "[6]", "result": "no obvious effects"}]}, {"molecule": "OC[C@H]1O[C@@H](O[C@@H]2OC=C[C@H]3[C@H](O)[C@@H]4O[C@]4(CO)[C@@H]23)[C@H](O)[C@@H](O)[C@@H]1O", "note": "[CAT, catalpol]", "values": [{"measurement": "growth of SMMC-7721 cells (MTT)", "setting": "[6]", "result": "no obvious effects"}]}, {"molecule": "O=C(/C=C/c1ccc(O)c(O)c1)O[C@@H]1C[C@](O)(C(=O)O)C[C@@H](O)[C@H]1O", "note": "[CHL, chlorogenic acid]", "values": [{"measurement": "growth of SMMC-7721 cells (MTT)", "setting": "[6]", "result": "no obvious effects"}]}, {"molecule": "COc1cc(/C=C/C(=O)CC(=O)/C=C/c2ccc(O)c(OC)c2)ccc1O", "note": "[CUR, curcumin]", "values": [{"measurement": "growth of SMMC-7721 cells (MTT)", "setting": "[6]", "result": "could inhibit the growth of SMMC-7721 cells in a dose-dependent manner"}]}, {"molecule": "O=C1C[C@@H](c2ccc(O[C@@H]3O[C@H](CO)[C@@H](O)[C@H](O)[C@H]3O)cc2)Oc2cc(O)ccc21", "note": "[LIQ, liquiritin]", "values": [{"measurement": "growth of SMMC-7721 cells (MTT)", "setting": "[6]", "result": "no obvious effects"}]}, {"molecule": "COc1cc2c(c(OC)c1OC)-c1c(cc3c(c1OC)OCO3)CC(C)C(C)C2", "note": "(stereo not shown) [SCHB, schisandrin B]", "values": [{"measurement": "growth of SMMC-7721 cells (MTT)", "setting": "[6]", "result": "could inhibit the growth of SMMC-7721 cells in a dose-dependent manner"}]}, {"molecule": "COc1cc2c(c(OC)c1OC)-c1c(cc3c(c1OC)OCO3)C[C@H](C)[C@@](C)(O)C2", "note": "[SOLB, schisandrol B]", "values": [{"measurement": "growth of SMMC-7721 cells (MTT)", "setting": "[6]", "result": "could inhibit the growth of SMMC-7721 cells in a dose-dependent manner"}, {"measurement": "effect on apoptosis (Hochest), pure compounds", "setting": "[7]", "result": "an active ingredient of DWYG extract"}, {"measurement": "tumor inhibition rate (TIR), tumor weight", "setting": "[1]", "result": 34.98, "unit": "%"}, {"measurement": "tumor size", "setting": "[1]", "result": "effective but not better than 5-Fu"}, {"measurement": "mice analyzed / mice in group", "setting": "[2]", "result": "12/12"}, {"measurement": "liver function: ALT and AST levels", "setting": "[3]", "result": "effective"}, {"measurement": "IL-6 concentration, serum ELISA", "setting": "[4]", "result": "less than 5-Fu but more than DWYG extract"}, {"measurement": "IL-6 concentration, tumor ELISA", "setting": "[4]", "result": "less than in the model group"}, {"measurement": "protein expressions of JAK2, Tyr705-p-STAT3, Ser725-p-STAT3 (Western)", "setting": "[5]", "result": "could inhibit protein expressions of JAK2, Tyr705-p-STAT3, and Ser725-p-STAT3"}]}, {"molecule": "demethoxycurcumin", "values": [{"measurement": "growth of SMMC-7721 cells (MTT)", "setting": "[6]", "result": "could inhibit the growth of SMMC-7721 cells in a dose-dependent manner"}]}, {"molecule": "deoxyschizandrin", "values": [{"measurement": "growth of SMMC-7721 cells (MTT)", "setting": "[6]", "result": "could inhibit the growth of SMMC-7721 cells in a dose-dependent manner"}, {"measurement": "effect on apoptosis (Hochest), pure compounds", "setting": "[7]", "result": "not good"}]}, {"molecule": "schisandrol A [SOLA]", "values": [{"measurement": "effect on apoptosis (Hochest), pure compounds", "setting": "[7]", "result": "not good"}]}, {"molecule": "schisantherin A [SINA]", "values": [{"measurement": "growth of SMMC-7721 cells (MTT)", "setting": "[6]", "result": "could inhibit the growth of SMMC-7721 cells in a dose-dependent manner"}]}]}
